ChEMBL document CHEMBL1772948, “Chemistry and biology of macrolide antiparasitic agents” (J Med Chem, 2011)
≈ marks a conversion by molar mass, not a printed value. Calls of active or inactive are those of the source. The calls are words filed in the database; no cut-off is given here.

Experiments:
[1] = test system: Toxoplasma gondii; assay: Antiparasitic activity against Toxoplasma gondii 2F-1 expressing yellow fluorescent protein infected in HFF after 4 days; type: functional, organism-based; details: 2F-1, 96 h
[2] = test system: Bacillus subtilis; assay: Antibacterial activity against Bacillus subtilis; type: functional
[3] = test system: HFF; assay: Cytotoxicity against HFF after 48 hrs by MTS assay; type: cell-based; details: human
Method in brief: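 Low-passage HFF seeded in 96-well plates and incubated 24h at 37 °C, then exposed to varying macrolide concentrations for 2 days; medium replaced with fresh medium plus MTS, 4h at 37 °C, absorbance 490 nm; CC50 = dose reducing viability by 50%.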

[4] = test system: Toxoplasma gondii; assay: Antiparasitic activity against yellow fluorescent protein expressing Toxoplasma gondii 2F-1 infected in HFF treated immediately after infection measured after 48 hrs; type: functional, organism-based; details: 2F-1, 48 h
[5] = test system: Toxoplasma gondii; assay: Antiparasitic activity against yellow fluorescent protein expressing Toxoplasma gondii 2F-1 treated immediately after infection for 48 hrs followed by reinoculated into fresh HFF monolayers measured after 48 hrs; type: functional, organism-based; details: 2F-1, 48 h
Method in brief: (§1)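 Two-cycle protocol in HFF at 37 °C, 5% CO2, DMEM with 10% FBS. "0h": compound added with parasites, 48 h. "6h": parasites pre-incubated 6 h, uninvaded parasites removed, fresh medium with compound added, 42 h. Released tachyzoites were then harvested, purified and inoculated into fresh HFF without compound for the 2nd cycle. At least triplicate.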

[6] = test system: Toxoplasma gondii; assay: Antiparasitic activity against yellow fluorescent protein expressing Toxoplasma gondii 2F-1 infected in HFF treated 6 hrs after infection measured after 48 hrs; type: functional, organism-based
[7] = test system: Toxoplasma gondii; assay: Antiparasitic activity against yellow fluorescent protein expressing Toxoplasma gondii 2F-1 treated 6 hrs after infection for 42 hrs followed by reinoculated into fresh HFF monolayers measured after 48 hrs; type: functional, organism-based; method in brief: as §1
[8] = test system: Toxoplasma gondii; assay: Antiparasitic activity against green fluorescent protein expressing […] deficient Toxoplasma gondii RH infected in HFF at 5 uM treated immediately after infection measured after 48 hrs; type: functional, organism-based
Method in brief: (§2)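 GFP-expressing RHΔhxgprt tachyzoites were grown on HFF on glass coverslips in 12-well plates (2×10^4/well). Compound was added either with the parasites ("0h", 48 h) or after a 6 h pre-infection and medium change ("6h", 42 h). Parasites per vacuole were counted by fluorescence microscopy in at least 50 random vacuoles per well. Three independent experiments.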

[9] = test system: Toxoplasma gondii; assay: Antiparasitic activity against green fluorescent protein expressing hwgprt deficient Toxoplasma gondii RH at 5 uM treated immediately after infection for 48 hrs followed by reinoculated into fresh HFF monolayers measured after 48 hrs; type: functional, organism-based; method in brief: as §1
[10] = test system: Toxoplasma gondii; assay: Antiparasitic activity against green fluorescent protein expressing […] deficient Toxoplasma gondii RH infected in HFF at 5 uM treated 6 hrs after infection measured after 48 hrs; type: functional, organism-based; method in brief: as §2
[11] = test system: Toxoplasma gondii; assay: Antiparasitic activity against green fluorescent protein expressing hwgprt deficient Toxoplasma gondii RH at 5 uM treated 6 hrs after infection for 42 hrs followed by reinoculated into fresh HFF monolayers measured after 48 hrs; type: functional, organism-based; method in brief: as §1
[12] = test system: Toxoplasma gondii; assay: Antiparasitic activity against green fluorescent protein expressing hwgprt deficient Toxoplasma gondii RH infected in HFF assessed as reduction of ycf24/UPRT genes copy number ratio at 10 uM […] followed by reinoculated into fresh HFF monolayers measured after 48 hrs by RT-PCR analysis; type: functional
[13] = test system: Toxoplasma gondii; assay: Antiparasitic activity against clindamycin-resistant Toxoplasma gondii 4 infected in HFF assessed as reduction of ycf24/UPRT genes copy number ratio at 10 uM treated for 48 hrs after 6 hrs infection followed by reinoculated into fresh HFF monolayers measured after 48 hrs by RT-PCR analysis; type: functional
Method in brief: (§3)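 Tachyzoites were seeded on confluent HFF monolayers in 6-well plates at 2×10^5 per well, in DMEM with 10% FBS and 1% PS at 37 °C, 5% CO2. After 6 h pre-infection, the medium was replaced with medium containing compound for 42 h. Released parasites were reinoculated into fresh HFF without drug for 48 h, collected by centrifugation, and measured by qPCR as the ratio of plastid ycf24 to nuclear UPRT copies. At least triplicate.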

[14] = test system: Toxoplasma gondii; assay: (§4) Antiparasitic activity against green fluorescent protein expressing hwgprt deficient Toxoplasma gondii RH infected in HFF assessed as reduction of ycf24/UPRT genes copy number ratio at 1 uM treated for 48 hrs after 6 hrs infection followed by reinoculated into fresh HFF monolayers measured after 48 hrs by RT-PCR analysis; type: functional
[15] = test system: Toxoplasma gondii; assay: Antiparasitic activity against clindamycin-resistant Toxoplasma gondii 4 infected in HFF assessed as reduction of ycf24/UPRT genes copy number ratio at 1 uM treated for 48 hrs after 6 hrs infection followed by reinoculated into fresh HFF monolayers measured after 48 hrs by RT-PCR analysis; type: functional
[16] = test system: Toxoplasma gondii; assay: as §4, with “0.1” for “1”; type: functional; method in brief: as §3
[17] = test system: Toxoplasma gondii; assay: Antiparasitic activity against clindamycin-resistant Toxoplasma gondii 4 infected in HFF assessed as reduction of ycf24/UPRT genes copy number ratio at 0.1 uM treated for 48 hrs after 6 hrs infection followed by reinoculated into fresh HFF monolayers measured after 48 hrs by RT-PCR analysis; type: functional; method in brief: as §3
[18] = test system: Toxoplasma gondii; assay: Antiparasitic activity against green fluorescent protein expressing […] deficient Toxoplasma gondii RH infected in HFF assessed as parasite doubling time at 5 uM treated immediately after infection measured after 48 hrs; type: functional
Method in brief: (§5)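 HFF were grown on glass coverslips in 12-well plates and infected with 2×10^4 GFP tachyzoites per well. Compound was added with the inoculum; the first cycle ran 48 h, and the second cycle ran in fresh HFF without drug. Parasites per vacuole were counted by fluorescence microscopy, at least 50 random vacuoles per well, to derive doubling time. Three independent experiments.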

[19] = test system: Toxoplasma gondii; assay: Antiparasitic activity against green fluorescent protein expressing […] deficient Toxoplasma gondii RH assessed as parasite doubling time at 5 uM treated immediately after infection for 48 hrs followed by reinoculated into fresh HFF monolayers measured after 48 hrs; type: functional; method in brief: as §5
[20] = test system: Toxoplasma gondii; assay: Antiparasitic activity against green fluorescent protein expressing […] deficient Toxoplasma gondii RH infected in HFF assessed as decrease in density of parasitophorous vacuoles at 10 uM treated immediately after infection measured after 24 hrs by microscopic analysis; type: functional, organism-based
Method in brief: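 GFP T. gondii RHΔhxgprt in HFF, compound (10 μM) added either with the inoculum ("0h") or after 6 h pre-infection and washing ("6h"); vacuoles per microscope field scored at 24 h, at least 20 random fields from each of three experiments.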

[21] = test system: Toxoplasma gondii; assay: Antiparasitic activity against clindamycin-resistant Toxoplasma gondii 4 infected in HFF assessed as reduction of ycf24/UPRT genes copy number ratio at 10 uM treated for 48 hrs immediately after infection followed by reinoculated into fresh HFF monolayers measured after 48 hrs by RT-PCR analysis; type: functional
Method in brief: (§6)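 Tachyzoites were seeded on confluent HFF in 6-well plates at 2×10^5 per well, in DMEM with 10% FBS and 1% PS at 37 °C, 5% CO2. Compound was added together with the parasite inoculum, and cultures ran 48 h. Harvested tachyzoites were reinoculated into fresh HFF without drug for a second cycle. Parasites were pelleted by centrifugation and the plastid ycf24 to nuclear UPRT copy ratio was read by qPCR (40 cycles, 94 °C 3 s / 60 °C 30 s). At least triplicate.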

[22] = test system: Toxoplasma gondii; assay: (§7) Antiparasitic activity against green fluorescent protein expressing […] deficient Toxoplasma gondii RH infected in HFF assessed as reduction of ycf24/UPRT genes copy number ratio at 1 uM treated for 48 hrs immediately after infection followed by reinoculated into fresh HFF monolayers measured after 48 hrs by RT-PCR analysis; type: functional
Method in brief: as §6, with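 “CO2.” for “CO2. Compound was added together with the parasite inoculum, and cultures ran 48 h.”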

[23] = test system: Toxoplasma gondii; assay: Antiparasitic activity against clindamycin-resistant Toxoplasma gondii 4 infected in HFF assessed as reduction of ycf24/UPRT genes copy number ratio at 1 uM treated for 48 hrs immediately after infection followed by reinoculated into fresh HFF monolayers measured after 48 hrs by RT-PCR analysis; type: functional
Method in brief: as §6, with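 “CO2.” for “CO2. Compound was added together with the parasite inoculum, and cultures ran 48 h.”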

[24] = test system: Toxoplasma gondii; assay: as §7, with “0.1” for “1”; type: functional; method in brief: as §6
[25] = test system: Toxoplasma gondii; assay: Antiparasitic activity against clindamycin-resistant Toxoplasma gondii 4 infected in HFF assessed as reduction of ycf24/UPRT genes copy number ratio at 0.1 uM treated for 48 hrs immediately after infection followed by reinoculated into fresh HFF monolayers measured after 48 hrs by RT-PCR analysis; type: functional; method in brief: as §6
[26] = test system: Toxoplasma gondii; assay: Antiparasitic activity against green fluorescent protein expressing hwgprt deficient Toxoplasma gondii RH infected in HFF assessed as reduction of ycf24/UPRT genes copy number ratio at 10 uM treated for 42 hrs starting 6 hrs after infection followed by reinoculated into fresh HFF monolayers measured after 48 hrs by RT-PCR analysis

What does the source list for `CC[C@H]1OC(=O)[C@H](C)[C@@H](O[C@H]2C[C@@](C)(OC)[C@@H](O)[C@H](C)O2)[C@H](C)[C@@H](O[C@@H]2O[C@H](C)C[C@H](N(C)C)[C@H]2O)[C@](C)(O)C[C@@H](C)CN(Cc2ccccc2)[C@H](C)[C@@H](O)[C@]1(C)O`?
IC50 [1]: 2 µM; MIC [2]: 0.3 µM (≈ 0.248 µg/mL); CC50 [3]: 32 µM; IC50 [4]: 5 µM; IC50 [5]: 0.5 µM; IC50 [6]: 9 µM; IC50 [7]: 0.5 µM; Activity [8]: Active; Activity [9]: Active; Activity [10]: Active; Activity [11]: Active; Ratio [12]: 6; Ratio [13]: 5; Ratio [14]: 5; Ratio [15]: 3; Ratio [16]: 17; Ratio [17]: 15; Time [18]: 9.5 h; Time [19]: >16 h; Activity [20]: Active; Ratio [21]: 11; Ratio [22]: 7; Ratio [23]: 8; Ratio [24]: 13; Ratio [25]: 23; Ratio [26]: 13
